In ChEMBL document CHEMBL4346658, “sp2-Iminosugar glycolipids as inhibitors of lipopolysaccharide-mediated human dendritic cell activation in vitro and of acute inflammation in mice in vivo” (Eur J Med Chem, 2019) one finds inhibition and Activity data, which are given here for 1 compound.

The test system of assay [1] is Dendritic cell. The assay is described as follows: Antiinflammatory activity in human dendritic cells assessed as reduction in LPS-induced CD83 expression on cell surface at 100 uM pretreated with LPS upto 6 hrs followed by compound addition measured after 24 hrs by FACS analysis. Format: functional, cell-based.
Assay [2] relates to Dendritic cell. The assay is described as follows: Antiinflammatory activity in human dendritic cells assessed as reduction in LPS-induced TNFalpha production at 100 uM pretreated with LPS for 30 mins followed by compound addition measured after 24 hrs by ELISA. Format: functional, cell-based. The method, boiled down:
(§1)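 Monocyte-derived DCs (10^5 per 200 µL) were stimulated with ultrapure E. coli K12 LPS (100 ng mL⁻¹). Compound was added 0.5, 2, 4 or 6 h after LPS. TNF-α in the supernatant was measured by ELISA 24 h after stimulation, as mean ± SD of more than 3 independent assays.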
(In an ELISA, binding on a coated surface is turned into a signal by an enzyme label.)

The test system of assay [3] is Dendritic cell. Put plainly: Antiinflammatory activity in human dendritic cells assessed as reduction in LPS-induced TNFalpha production at 100 uM pretreated with LPS up to 6 hrs followed by compound addition measured after 24 hrs by ELISA. The format is functional, cell-based. In a few lines:
as §1

Assay [4] has as its system Dendritic cell. The assay is described as follows: Antiinflammatory activity in human dendritic cells assessed as reduction in LPS-induced TNFalpha production at 100 uM cotreated with LPS measured after 24 hrs by ELISA. The format is functional, cell-based. The method, boiled down:
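DCs came from human blood monocytes (Ficoll/Percoll) cultured 5 days with GM-CSF 50 ng ml⁻¹ and IL-4 10 ng ml⁻¹, in RPMI/10% FCS at 37 °C and 5% CO₂. Cells (10^5 per 200 µL) got E. coli K12 LPS (100 ng mL⁻¹) plus compound at the same time. After 24 h, supernatant TNF-α was measured by ELISA, with at least 3 donors and mean ± SEM.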

Assay [5] deals with Dendritic cell. Put plainly: Antiinflammatory activity in human dendritic cells assessed as reduction in LPS-induced CD86 expression on cell surface at 100 uM pretreated with LPS upto 6 hrs followed by compound addition measured after 24 hrs by FACS analysis. The format is functional, cell-based. (In general: In flow cytometry, cells or beads pass a laser one at a time.)
Assay [6] has as its system Dendritic cell. The assay is described as follows: Antiinflammatory activity in human dendritic cells assessed as CD14-TLR-4 co-localization at 100 uM incubated for 30 mins by DAPI staining based confocal microscopy. The format is functional. In a few lines: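 Monocyte-derived DCs (10^5 per chamber) on poly-L-lysine-coated chamber slides were treated for 30 min, then washed, fixed and permeabilized. They were stained with goat anti-TLR-4 (5 µg mL⁻¹) plus AF488 anti-goat, and anti-CD14-APC, with DAPI nuclei. Confocal imaging gave the Pearson CD14/TLR-4 colocalization coefficient per field of 15–20 cells, from two independent assays.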

Assay [7] has as its system Dendritic cell. Put plainly: Antiinflammatory activity in human dendritic cells assessed as reduction in CD14 receptor cell surface expression at 100 uM incubated for 30 mins by flow cytometric analysis. The format is functional, cell-based. The method, boiled down:
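Monocyte-derived DCs (10^5 in 200 µL complete medium) were exposed for 30 min at 37 °C without LPS. They were then washed, held on ice, stained with anti-CD14-PE, and surface CD14 was read by flow cytometry.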

The source made the active and inactive calls. The rule behind the calls is not given here.

For `CCCCCCCCCCCCC#CC#CCCCCCCCCC(=O)NC(COCCC(=O)NCCOCCOCCOCCO[C@H]1O[C@H](CO)[C@@H](O)[C@H](O)[C@@H]1O)(COCCC(=O)NCCOCCOCCOCCO[C@H]1O[C@H](CO)[C@@H](O)[C@H](O)[C@@H]1O)COCCC(=O)NCCOCCOCCOCCO[C@H]1O[C@H](CO)[C@@H](O)[C@H](O)[C@@H]1O`, the inhibition result in the assay with Dendritic cell [1], in the assay with Dendritic cell [3] and with Dendritic cell [5] was “inactive” each time. Also, the inhibition result in the assay with Dendritic cell [2], in the assay with Dendritic cell [4] and in the assay on Dendritic cell [7] was “Active” in each case. Also, the outcome in the assay with Dendritic cell [6] was Active.
